Results reported in ChEMBL document CHEMBL5303300, “EUbOPEN Chemogenomics Library - Multiplex” (2023).
“And” between values parts separate entries of the source, which are not always exact repeats. Identical values can stand only once.

Test system: U2OS
Assay: Multiplex assay against U2OS
Format: toxicity, cell-based
Settings: human, number of replicates 2
Outline: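 Live cells were stained at seeding with Hoechst33342, BioTracker Green Microtubule Cytoskeleton Dye, MitoTracker Red and Annexin V Alexa Fluor 680. Following compound addition, they were imaged on a CQ1 microscope at 37°C and 5% CO2 and gated by CellPathfinder machine learning into Hoechst high-intensity objects or normal cells, with normal cells split into healthy, pyknosed or fragmented nuclei and pyknosed cells into mitotic or apoptotic. Tubulin, mitochondrial-mass and membrane-permeability phenotypes are per cents of healthy-nucleus cells.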

[1] = 12 h, 1 µM, compound concentration 1 uM
[2] = 12 h, 10 µM, compound concentration 10 uM
[3] = 24 h, 1 µM, compound concentration 1 uM
[4] = 24 h, 10 µM, compound concentration 10 uM
[5] = 48 h, 1 µM, compound concentration 1 uM
[6] = 48 h, 10 µM, compound concentration 10 uM

Compound: CN1CCCN(C(=O)c2cccc(-c3ccc(/C=C4/C(=O)Nc5ccc(Cl)cc54)o3)c2)CC1
- Population Apoptotic (%) [1]: 64% and 66%
- Population Fragmented Nuclei (%) [1]: 9% and 10%
- Population Healthy Nuclei (%) [1]: 77% and 81%
- Population Hoechst High Intensity Objects (%) [1]: 0%
- Population Membrane Permeable-Phenotype (%) [1]: 0%
- Population Mitochondria Different-Phenotype (%) [1]: 6% and 0%
- Population Mitotic Cells (%) [1]: 35% and 33%
- Population Normal (%) [1]: 100%
- Population Pyknosed Nuclei (%) [1]: 13% and 8%
- Population Tubulin-Different-Phenotype (%) [1]: 70% and 43%
- Population Apoptotic (%) [2]: 91% and 64%
- Population Healthy Nuclei (%) [2]: 18% and 30%
- Population Hoechst High Intensity Objects (%) [2]: 0% and 10%
- Population Normal (%) [2]: 99% and 89%
- Population Pyknosed Nuclei (%) [2]: 68% and 26%
- Population Tubulin-Different-Phenotype (%) [2]: 100% and 56%
- Total Cell Count [2]: 142 and 58
- Population Apoptotic (%) [3]: 62% and 87%
- Population Fragmented Nuclei (%) [3]: 7% and 8%
- Population Healthy Nuclei (%) [3]: 73%
- Population Hoechst High Intensity Objects (%) [3]: 0%
- Population Membrane Permeable-Phenotype (%) [3]: 6% and 2%
- Population Mitochondria Different-Phenotype (%) [3]: 3% and 5%
- Population Normal (%) [3]: 100%
- Population Pyknosed Nuclei (%) [3]: 19% and 18%
- Population Tubulin-Different-Phenotype (%) [3]: 53% and 72%
- Population Apoptotic (%) [4]: 95% and 57%
- Population Hoechst High Intensity Objects (%) [4]: 0% and 15%
- Population Normal (%) [4]: 99% and 85%
- Population Pyknosed Nuclei (%) [4]: 89% and 41%
- Population Tubulin-Different-Phenotype (%) [4]: 100% and 72%
- Total Cell Count [4]: 136 and 60
- Population Apoptotic (%) [5]: 77% and 90%
- Population Fragmented Nuclei (%) [5]: 10%
- Population Healthy Nuclei (%) [5]: 65% and 61%
- Population Hoechst High Intensity Objects (%) [5]: 0%
- Population Membrane Permeable-Phenotype (%) [5]: 8% and 4%
- Population Mitochondria Different-Phenotype (%) [5]: 0% and 1%
- Population Mitotic Cells (%) [5]: 22% and 10%
- Population Normal (%) [5]: 100%
- Population Pyknosed Nuclei (%) [5]: 23% and 28%
- Population Tubulin-Different-Phenotype (%) [5]: 52% and 80%
- Total Cell Count [5]: 38 and 106
- Population Apoptotic (%) [6]: 96% and 62%
- Population Healthy Nuclei (%) [6]: 22% and 27%
- Population Hoechst High Intensity Objects (%) [6]: 0% and 14%
- Population Normal (%) [6]: 100% and 85%
- Population Pyknosed Nuclei (%) [6]: 73% and 29%
- Population Tubulin-Different-Phenotype (%) [6]: 92% and 86%
- Total Cell Count [6]: 127 and 64
